Bioassay records deposited in PubChem BioAssay by several laboratories.
ARNT TACC3 PPI: ARNT/TACC3 interaction disruption; 390,000 compounds, 0.66% hits; AlphaScreen His-ARNT PAS-B/GST-TACC3 binding, luminescence; TACC3 fragment carries E629A point mutation; Q9Y6A5; inhibition, % at 9.99 µM;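 active means mean inhibition of replicates at least 50% and at least half of replicates each reaching 50%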
HTRA1 inh: HTRA1 (human) protease inhibition | inhibition, % at 5.96 µM | recombinant HTRA1, FP-rhodamine activity-based probe, fluorescence polarization | 340,000 compounds, 0.5% hits | Q92743; in the data active means inhibition above about 36%
Target sequence (Q92743 whole entry, looked up): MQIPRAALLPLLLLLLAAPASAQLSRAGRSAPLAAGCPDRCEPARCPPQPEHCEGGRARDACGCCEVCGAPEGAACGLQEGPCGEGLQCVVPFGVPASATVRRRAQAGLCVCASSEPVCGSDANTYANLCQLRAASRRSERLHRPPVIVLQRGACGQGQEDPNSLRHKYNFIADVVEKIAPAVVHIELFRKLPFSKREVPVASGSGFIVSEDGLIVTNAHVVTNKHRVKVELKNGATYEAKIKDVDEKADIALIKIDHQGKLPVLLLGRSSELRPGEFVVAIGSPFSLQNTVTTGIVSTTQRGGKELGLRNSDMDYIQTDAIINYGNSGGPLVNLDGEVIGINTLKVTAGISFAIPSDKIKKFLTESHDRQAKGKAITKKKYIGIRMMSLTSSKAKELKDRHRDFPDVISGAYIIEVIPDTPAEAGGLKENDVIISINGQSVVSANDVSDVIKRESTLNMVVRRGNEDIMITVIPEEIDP
ABHD4 inh: inhibitors of mouse ABHD4; purified mABHD4, FP-Rh probe fluorescence polarization; inhibition, % at 8.92 µM; 370,000 compounds, 0.54% hits; AID 720543;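 active means inhibition exceeding the mean over every tested compound plus 3 SD, cut at about 30% in these data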
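Test system: mouse ABHD4 enzyme, wild type. Reagent: FP-Rh fluorescent activity-based probe, added after compound pre-incubation. Timing: pre-incubation 45 min, probe exposure 60 min, at 25 °C. Technique: FP readout, ex 525 nm / em 598 nm. Benchmarks: high control S159A mutant with DMSO, low control median of compound wells.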
TCR CD3 inh: blocks the human TCR-CD3 interaction; TAMRA-labeled TCR probe fluorescence, biochemical; inhibition, % at 9.4 µM; 360,000 compounds, 0.37% hits; in the data active means inhibition above about 19%;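 further: recombinant mutant TCR 2C K166C tagged with TAMRA read by polarization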
SIAE primary: blocks human sialic acid acetylesterase; AID 1053197; inhibition, % at 9.66 µM; 370,000 compounds, 0.69% hits; SIAE FP-Rh probe binding, fluorescence polarization;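 active means inhibition above a cutoff: mean of compounds within the control limits plus 3 SD of those, cut at about 17% in these data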
Hits are given with their value; 0 = inactive; - = not tested or not shown; + = active, no number. Only some compounds are listed: those with a hit (about 1.8% of all), similar ones and a draw of the others.

SMILES | ARNT TACC3 PPI | HTRA1 inh | ABHD4 inh | TCR CD3 inh | SIAE primary
C/C(=N/NC(=O)c1cccs1)c1c(C)[nH]n(-c2nc3ccccc3s2)c1=O | 47 | 0 | 0 | 0 | 0
CC(C)NC(=O)N(C)C[C@H]1Oc2ccc(NC(=O)Nc3ccc4c(c3)OCO4)cc2C(=O)N([C@@H](C)CO)C[C@H]1C | 0 | - | - | - | -
NC(=S)NN=C1CCC(C2CCCCC2)CC1 (stereo unspecified) | 0 | 0 | 0 | 0 | 0
CCNc1nc(NCC)nc(OCC(=O)O)n1 | 0 | 0 | 0 | 0 | 0
C[C@H](CO)N1C[C@H](C)[C@H](CN(C)C(=O)Nc2ccccc2)Oc2c(NC(=O)c3cnccn3)cccc2C1=O | 0 | - | - | - | -
O=C(Oc1c(CN2CCOCC2)cc(Cl)c2cccnc12)c1ccc(F)cc1 | 65 | 0 | 0 | 0 | 0
Cn1cc(CN2CCC(C(=O)N3CCCC3)CC2)c(-c2ccccc2F)n1 | 0 | 0 | 0 | 0 | 0
COc1cccc(/C=C2/C(=O)NN(c3ccc(F)cc3)C2=O)c1 | 0 | 0 | 0 | 0 | 0
C/C(=N\NC(=O)c1cc(O)cc(O)c1)c1ccc(NC(=O)Cc2ccccc2)cc1 | 0 | 0 | 0 | 41 | 24
C[C@@H]1CN([C@H](C)CO)C(=O)c2ccccc2-c2ccccc2CO[C@@H]1CN(C)C(=O)Nc1ccc2c(c1)OCO2 | 0 | - | - | - | -
CCn1cc(C(=O)O)c(=O)c2cnc(N3CCN(C(=S)NC(=O)c4ccc(F)c(F)c4)CC3)nc21 | 0 | 0 | 0 | 0 | 0
CN1CCN(C(=O)C[C@@H]2CC[C@@H]3[C@H](COC[C@@H](O)CN3C(=O)C3CCOCC3)O2)CC1 | 0 | - | - | - | -
COc1ccccc1/C=C\C(=O)NCC(=O)N/N=C/c1ccc(O)cc1O | 54 | 0 | 0 | 0 | 0
C[C@H](CO)N1C[C@H](C)[C@@H](CN(C)C(=O)Nc2ccc(F)cc2)OCCCC[C@H](C)Oc2ccc(NS(C)(=O)=O)cc2C1=O | 0 | - | - | - | -
CCc1nc(C)ccc1OCC(=O)O | 0 | 0 | 0 | 0 | 0
Cc1ccc(NC(=O)NNS(=O)(=O)c2ccc(Br)cc2)cc1 | 0 | 0 | 0 | 0 | 0
Cc1cc(C(=O)N/N=C/c2c(C)[nH]n(-c3ccccc3)c2=O)n[nH]1 | 84.3 | 0 | 0 | 0 | 0
COc1ccc(NC(=O)N(C)C[C@@H]2OCCCC[C@@H](C)Oc3ccc(NS(=O)(=O)c4ccc(OC)cc4)cc3C(=O)N([C@@H](C)CO)C[C@H]2C)cc1 | 24.0 | - | - | - | -
Cc1nc2cc(NC(=O)N3CCN(c4ccccn4)CC3)ccc2o1 | 0 | 0 | 0 | 0 | 0
CCOC(=O)c1c(C)n(C)c2cc([N+](=O)[O-])c(O)c([N+](=O)[O-])c12 | 0 | 0 | 0 | 0 | 0
O=C(Nc1cccc(F)c1)N1C[C@@H]2[C@H](c3ccccc31)[C@@H](CO)N2C(=O)Cc1ccccn1 | 0 | - | - | - | -
COc1ccccc1-c1nnc(NC(=O)c2ccc(S(=O)(=O)N3CCOCC3)cc2)o1 | 46 | 0 | 0 | 0 | 0
O=C(NC(=S)NNC(=O)c1cnccn1)c1ccc(Cl)cc1 | 54 | 0 | 0 | 0 | 0
COc1ccc(/C=N/Nc2ccccn2)cc1O | 26.2 | 0 | 0 | 0 | 0
CC(C)CN(C(=O)CSc1nn(-c2ccc(Cl)cc2)c(=S)s1)C1CCS(=O)(=O)C1 (stereo unspecified) | 36 | 0 | 0 | 0 | 0
SMILES | ARNT TACC3 PPI | HTRA1 inh | ABHD4 inh | TCR CD3 inh | SIAE primary
CCOc1cc(C(c2c(C)[nH][nH]c2=O)c2c(C)[nH][nH]c2=O)cc([N+](=O)[O-])c1O | + | 0 | 0 | 0 | 0
CCOc1cc(/C=C2\C(=O)N(c3ccc(C(N)=O)cc3)N=C2C)ccc1OC(=O)c1cccs1 | 14 | 0 | - | - | -
C[C@H](CO)N1C[C@H](C)[C@@H](CN(C)C(=O)Nc2cccc3ccccc23)Oc2c(NS(=O)(=O)c3cccs3)cccc2C1=O | 0 | - | - | - | -
COc1cc(C(=O)NNC(=S)NC(=O)c2ccccc2C)cc(OC)c1OC | 0 | 0 | 0 | 0 | 0
CCCC(=O)Nc1ccc2c(c1)C(=O)N(C)C[C@@H](OC)[C@@H](C)CN(Cc1ccccc1F)[C@H](C)CO2 | 0 | - | - | - | -
CNC1=C(N(C(C)=O)c2ccc(Br)cc2)C(=O)c2ccccc2C1=O | 46 | 0 | 0 | 0 | 0
CCOc1ccc(NC(=O)CSc2ccc(-c3ccccn3)nn2)cc1 | 26 | 0 | 0 | 0 | 0
C[C@@H]1CCCCO[C@H](CN(C)C(=O)Nc2ccccc2)[C@@H](C)CN([C@H](C)CO)C(=O)c2cc(NC(=O)NC3CCCCC3)ccc2O1 | 0 | - | - | - | -
OC(c1ccc(F)c(F)c1)c1nc(-c2ccncc2)cs1 (stereo unspecified) | - | - | 0 | 0 | 0
COc1ccccc1N(CC(=O)N/N=C/c1c(O)ccc2ccccc12)S(C)(=O)=O | 82.7 | 0 | 0 | 0 | 0
Cc1nc(N)sc1-c1csc(Nc2cccc(C(=O)O)c2)n1 | 52 | 0 | 0 | 0 | 0
Cc1ccc(-n2[nH]c(C)c(/C=N/NC(=O)c3ccc(O)cc3O)c2=O)cc1 | 62.1 | 0 | - | - | -
Cc1coc2c1C(=O)C(=O)c1c-2ccc2c(C)cccc12 | 0 | 40.0 | - | - | -
C[C@H]1CN([C@@H](C)CO)C(=O)c2cccc(NC(=O)C3CC3)c2O[C@@H]1CN(C)C(=O)Nc1ccc(F)cc1 | 0 | - | - | - | -
Cc1nc(N/N=C/c2ccc(O)cc2O)cc(N2CCOCC2)n1 | 65.0 | 0 | 0 | 0 | 0
COc1ccc(N2CCN(CCCNC(=O)C(=O)c3c[nH]c4ccccc34)CC2)cc1 | 48 | 0 | 0 | 0 | 0
Cc1c(C(=O)N/N=C/c2ccccn2)nnn1-c1nonc1N | 42.9 | 0 | 0 | 0 | 0
CN(Cc1cnc2nc(N)nc(N)c2n1)c1ccc(C(=O)NC(CCC(=O)O)C(=O)O)cc1C(F)(F)F (stereo unspecified) | - | 0 | 0 | 0 | 0
Cc1ccc(NC(=O)CCC(=O)N/N=C/c2ccccc2O)cc1 | 0 | 0 | 0 | 0 | 0
COc1ccccc1NC(=O)c1cc2c(CO)cnc(C)c2oc1=Nc1ccc(OC)c(OC)c1 | 0 | 0 | 0 | 0 | 0
CN1CCc2cc3c(c4c2[C@H]1[C@H](O)c1ccccc1-4)OCO3 | 0 | 0 | 46 | 0 | 0
C[C@H](CO)N1C[C@H](C)[C@H](CN(C)S(=O)(=O)c2cccs2)Oc2c(NC(=O)c3ccncc3)cccc2C1=O | + | - | - | - | -
CNC[C@H]1Oc2ncc(-c3cccc(F)c3)cc2C(=O)N([C@H](C)CO)C[C@H]1C | 0 | - | - | - | -
O=C(O)C1Cc2[nH]cnc2C(c2ccccc2O)N1 (stereo unspecified) | 82.3 | 0 | 0 | 0 | 0
COCC#Cc1cnc2c(c1)C(=O)N([C@@H](C)CO)C[C@@H](C)[C@H](CN(C)C(=O)Nc1cccc(F)c1)O2 | 0 | - | - | - | -
O=C(CSc1nnnn1-c1ccc2c(c1)OCCO2)N1CCc2ccccc21 | 0 | 0 | 0 | 0 | 27
